Source: PubChem
Calb biofilm kill: clotrimazole potentiators killing C. albicans biofilm, primary screen, 4-compound mixtures | inhibition, % at 7.6 µM | AID 1242, 2008 | C. albicans biofilm persisters + clotrimazole, fluorescence viability; primary screen in compound mixtures of four per well | 0.02% of 120,000 active;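 active = inhibition above 30.3% in the primary screen of four-compound pools, then above 30% when the compound was retested; inconclusive = passed the primary limit but could not be retested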;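 also: compounds exposed to preformed 24 h biofilms for 48 h; 0% = untreated biofilm control and 100% = clotrimazole plus chlorhexidine kill blank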
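Assay system: C. albicans biofilms / Medium: RPMI/MOPS medium, pH 7.0 / Schedule: biofilm formation 24 h, compound exposure 48 h, 37 °C / Measured by: Alamar Blue fluorescence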
TRPML3 agonist: human TRPML3 channel agonists, primary screen, cell-based, HEK293 TRPML3-YFP, Fluo-8 calcium fluorescence, 3 µM | 100% = the carbachol control signal | activation, % at 3 µM | 0.29% of 220,000 active;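 active = activation above its plate's cutoff, the mean activation of the plate's test wells plus 3 SD, cut at about 12% in these data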;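 also: 0% = DMSO only wells and 100% = carbachol wells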
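Test system: HEK293 cells stably carrying human TRPML3-YFP; Doses: single dose, 3 µM final nominal compound, 0.3% DMSO final; Schedule: dye loading 1 h 37 °C then 30 min ambient, 125 s read; Technique: Fluo-8 calcium fluorescence; Benchmarks: high control carbachol 87 µM, low control DMSO.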
zfTRPN1 agonist: zebrafish TRPN1 channel agonists, primary screen, cell-based, HEK293, calcium fluorescence | HEK293 zebrafish TRPN1-YFP, Fluo-8 calcium fluorescence; 100% = response to 87 µM carbachol | AID 1424, 2008 | transient receptor potential cation channel N1 (TRPN1/NompC), Danio rerio | activation, % at 3 µM | 0.18% of 220,000 active;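 active = activation above its plate's cutoff, the mean activation of test wells on that plate plus 3 SD, cut at about 19% in these data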;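 also: 0% = DMSO alone and 100% = 87 µM carbachol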
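System: zebrafish TRPN1-YFP in HEK293 cells / Dosing: 3 µM single point / Timing: dye loading 1 h at 37 °C, then 30 min room temperature / Signal: Fluo-8 calcium fluorescence, excitation 470-495 nm, emission 515-575 nm / Read-out basis: percent activation from peak over basal fluorescence ratio, control-normalized / Control set: high carbachol 87 µM, low DMSO alone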
ABCG2 inh: ABCG2 efflux pump inhibitors, primary screen, multiplex with ABCB1, IgMXP3 cells, flow cytometry; Broad substrate specificity ATP-binding cassette transporter ABCG2 (Homo sapiens), Q9UNQ0; JC-1 efflux; inhibition, % at 6.6 µM; 0.1% of 190,000 active; AID 1325, 2008;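 active = inhibition above 80%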;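 also: 0% = DMSO and 100% = nicardipine control wells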
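material = IgMXP3 (ABCG2) plus far-red-tagged CCRF-Adr (ABCB1) cells | amount = 3 million cells/mL, equal mix of both lines | also added = JC-1 transporter substrate | dosing = one concentration, 6.6 µM final | schedule = 10 min at 25 °C | measured by = flow cytometric JC-1 green MFI at 530 nm | read-out basis = percent efflux inhibition, scaled nicardipine 100% to DMSO 0%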
ROMK mod: ROMK potassium channel modulators, primary screen, cell-based, thallium flux, MLSMR library; ATP-sensitive inward rectifier potassium channel 1 (Homo sapiens), P48048; 2% of 130,000 active; Tet-inducible ROMK, thallium flux fluorescence; actives lie on both sides; B-score at 10 µM;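 active = signal ratio slope over the read window, or its plate-corrected B-score, at least 3 SD from the plate mean, either direction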;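 also: B-score of the F/F0 ratio slope over 7 to 12 s after thallium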
Target sequence (P48048 whole entry, looked up): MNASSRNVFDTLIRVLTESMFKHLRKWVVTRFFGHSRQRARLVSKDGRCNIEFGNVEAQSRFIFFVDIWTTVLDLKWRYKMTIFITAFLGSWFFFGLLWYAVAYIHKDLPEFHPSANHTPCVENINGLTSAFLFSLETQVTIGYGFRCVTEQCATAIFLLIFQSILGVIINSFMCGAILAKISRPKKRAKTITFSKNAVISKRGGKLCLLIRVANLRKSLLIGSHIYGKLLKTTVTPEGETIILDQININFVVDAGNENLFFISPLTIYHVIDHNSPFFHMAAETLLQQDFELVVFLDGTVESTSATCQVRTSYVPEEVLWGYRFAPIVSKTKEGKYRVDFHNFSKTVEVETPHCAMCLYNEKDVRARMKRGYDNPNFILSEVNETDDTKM
ABCB1 block: ABCB1 efflux pump inhibitors, primary screen, cell-based, multiplex, flow cytometry, ABCG2 counter-screen. ATP-dependent translocase ABCB1 (Homo sapiens), P08183. CCRF-Adr cells, JC-1 efflux. inhibition, % at 6.6 µM. 0.067% of 190,000 active. AID 1326, 2008; in the data active = inhibition above about 40%;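 also: 0% = vehicle and 100% = reference inhibitor; higher value means more JC-1 retained so stronger ABCB1 efflux block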
ROMK hit retest: ROMK channel modulator hit retest, confirmation, cell-based, thallium flux, duplicate, resupplied hits | shares compounds with ROMK mod | fluorescence ratio; hits give low values | normalized thallium flux (F/F0 slope) at 10 µM | 54% of 3,000 active | AID 1917, 2009;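 active = Flux at 10 µM at least 3 SD below or above vehicle control mean in one or both replicates; inconclusive = no clear call, values can overlap the other calls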
Numbers without * were called inactive. Shown is part of a subset that was picked to be rich in hits.

For Cc1ccc(S(=O)(=O)N2CCC(=O)N(C(COCc3cccc(C)c3)Cc3ccccc3)CC2)cc1 (centres undefined) the results were Calb biofilm kill 1, TRPML3 agonist 6, zfTRPN1 agonist 13, ABCG2 inh 4, ROMK mod -1.7 and ABCB1 block 3.
Screening CCOC(=O)C(C)(C)N(Cc1cccc(C)c1)S(=O)(=O)c1ccc(Cl)c([N+](=O)[O-])c1 returned Calb biofilm kill -2, TRPML3 agonist 0, zfTRPN1 agonist 0, ABCG2 inh 18 and ABCB1 block 2.
`O=C(O)c1ncn(Cc2ccc(Br)cc2)c1C(=O)O` gave Calb biofilm kill 13, TRPML3 agonist 1, zfTRPN1 agonist 0, ABCG2 inh 4, ROMK mod 0.2 and ABCB1 block 1.
`Cc1ccc2nc(-c3ccccc3)c(-c3ccccc3)nc2c1` gave Calb biofilm kill 16, TRPML3 agonist 0, zfTRPN1 agonist 0, ABCG2 inh 5, ROMK mod 0.11 and ABCB1 block 1.
For COc1ccc(CC(=O)NNc2ncnc3c2cnn3Cc2ccccc2)cc1OC the results were Calb biofilm kill 5, TRPML3 agonist 0, zfTRPN1 agonist 0 and ROMK hit retest 0.078.
Screening CCc1nc(NCc2ccco2)c2oc3ccccc3c2n1 returned TRPML3 agonist 0, zfTRPN1 agonist -1, ABCG2 inh 9 and ABCB1 block 2.
Screening CCCN(CCC)S(=O)(=O)c1ccc(Cl)c(OC)c1 returned Calb biofilm kill 16, TRPML3 agonist 10, zfTRPN1 agonist -3, ABCG2 inh 13, ROMK mod -16*, ABCB1 block 2 and ROMK hit retest inconclusive.
Screening COc1ccc(OC)c2c(C)cc(N3CCN(C(=O)c4ccc(F)cc4)CC3)nc12 returned TRPML3 agonist -1, zfTRPN1 agonist -2, ABCG2 inh 2 and ABCB1 block 0.
Screening Clc1ccc2nc(SCc3nnc(-c4ccccc4)o3)[nH]c2c1 returned TRPML3 agonist -1, zfTRPN1 agonist -2, ABCG2 inh 9, ROMK mod -3.4*, ABCB1 block 1 and ROMK hit retest 0.055*.
`C=C1CN(CC(=O)OC)S(=O)(=O)c2ccccc21` gave Calb biofilm kill 7.
OC1(c2ccc(Cl)c(Cl)c2)C[n+]2ccccc2N1Cc1ccccc1 (centres undefined) was read as Calb biofilm kill 13, TRPML3 agonist 0, zfTRPN1 agonist -2, ROMK mod -4* and ROMK hit retest 0.058*.
O=c1c2ccccc2nc(-c2ccccc2Cl)n1O was read as Calb biofilm kill 11, TRPML3 agonist 0, zfTRPN1 agonist 0, ABCG2 inh 0, ROMK mod 2.8*, ABCB1 block 0 and ROMK hit retest 0.071.
`O=C(NC(=S)NCCN1CCOCC1)c1ccc(Cl)cc1` gave Calb biofilm kill 7, TRPML3 agonist 0, zfTRPN1 agonist 0, ABCG2 inh 5, ROMK mod 0.77 and ABCB1 block 2.
For O=[N+]([O-])c1ccc2c(c1)nc1n2CCN(c2ccccc2)C1 the results were Calb biofilm kill 22, TRPML3 agonist 1, zfTRPN1 agonist 0 and ROMK hit retest 0.072.
